Laboratory results: ChEMBL document CHEMBL1687785, “ampG gene of Pseudomonas aeruginosa and its role in β-lactamase expression” (2010)
Values after ≈ are worked out from the molar mass of the structure shown.

How the values were obtained:
Format in all cases: functional
Pseudomonas aeruginosa [1] = experiment: Antimicrobial activity against ampGh1 deficient Pseudomonas aeruginosa PAO1 after 16 to 20 hrs by broth microdilution method in presence of 120 uM carbonyl cyanide m-chlorophenyl-hydrazone
Procedure, shortened: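 Serial 2-fold dilutions of β-lactam in Mueller-Hinton broth with CCCP added from a 10 mM DMSO stock to 120 μM final; inoculum about 10^4 cells from cultures grown to OD600 0.5; MIC taken as lowest concentration preventing growth after 16 to 20 h at 37°C; triplicate.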

Pseudomonas aeruginosa [2] = experiment: Antimicrobial activity against Pseudomonas aeruginosa isolate 13 obtained from cystic fibrosis patients after 16 to 20 hrs by broth microdilution method in presence of 120 uM carbonyl cyanide m-chlorophenyl-hydrazone
Procedure, shortened: (§1)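 CLSI broth microdilution in Mueller-Hinton broth with CCCP added from a 10 mM DMSO stock to 120 μM final, alongside 2-fold serial antibiotic dilutions. Inoculum from starter cultures grown to OD600 0.5. MIC is the lowest concentration preventing growth after 16-20 h at 37°C. Triplicate.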

Pseudomonas aeruginosa [3] = experiment: Antimicrobial activity against Pseudomonas aeruginosa isolate 18 obtained from cystic fibrosis patients after 16 to 20 hrs by broth microdilution method
Procedure, shortened: (§2)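 CLSI broth microdilution in Mueller-Hinton broth, serial 2-fold antibiotic dilutions. Inoculum about 10^4 cells per well, taken from starter cultures grown to OD600 0.5. MIC was the lowest antibiotic concentration preventing growth after 16 to 20 h at 37°C. Each MIC was determined in triplicate.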

Pseudomonas aeruginosa [4] = experiment: Antimicrobial activity against Pseudomonas aeruginosa isolate 17 obtained from cystic fibrosis patients after 16 to 20 hrs by broth microdilution method; procedure, shortened: as §2
Pseudomonas aeruginosa [5] = experiment: Antimicrobial activity against Pseudomonas aeruginosa isolate 7 obtained from cystic fibrosis patients after 16 to 20 hrs by broth microdilution method in presence of 120 uM carbonyl cyanide m-chlorophenyl-hydrazone
Procedure, shortened: (§3)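 CLSI broth microdilution in Mueller-Hinton broth with serial antibiotic dilutions. CCCP was added from a 10 mM DMSO stock to 120 μM final, then the bacterial culture was added as inoculum (about 10^4 cells from OD600 0.5 starter cultures). MIC was the lowest concentration preventing growth after 16 to 20 h at 37°C, run in triplicate.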

Pseudomonas aeruginosa [6] = experiment: Antimicrobial activity against ampG deficient Pseudomonas aeruginosa PAO1 after 16 to 20 hrs by broth microdilution method in presence of 120 uM carbonyl cyanide m-chlorophenyl-hydrazone; procedure, shortened: as §3
Escherichia coli = experiment: Antimicrobial activity against kanamycin resistant Escherichia coli SNO301-1 harboring pEC1C carrying ampC, ampR from Enterobacter cloacae after 16 to 20 hrs by broth microdilution method
Procedure, shortened: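 CLSI broth microdilution: serial 2-fold β-lactam dilutions in Mueller-Hinton broth, inoculum about 10^4 cells from starter cultures at OD600 0.5; MIC read as lowest concentration preventing growth after 16 to 20 h at 37°C; triplicate determinations.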

Pseudomonas aeruginosa [7] = experiment: Antimicrobial activity against Pseudomonas aeruginosa isolate 13 obtained from cystic fibrosis patients after 16 to 20 hrs by broth microdilution method
Procedure, shortened: (§4)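 CLSI broth microdilution: 2-fold serial antibiotic dilutions in Mueller-Hinton broth, inoculated with about 10^4 cells per 100 μl from starter cultures grown to OD600 0.5. MIC is the lowest concentration preventing growth after 16-20 h at 37°C. Triplicate.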

Pseudomonas aeruginosa [8] = experiment: Antimicrobial activity against Pseudomonas aeruginosa isolate 17 obtained from cystic fibrosis patients after 16 to 20 hrs by broth microdilution method in presence of 120 uM carbonyl cyanide m-chlorophenyl-hydrazone; procedure, shortened: as §3
Pseudomonas aeruginosa [9] = experiment: Antimicrobial activity against Pseudomonas aeruginosa isolate 10 obtained from cystic fibrosis patients after 16 to 20 hrs by broth microdilution method in presence of 120 uM carbonyl cyanide m-chlorophenyl-hydrazone; procedure, shortened: as §1
Pseudomonas aeruginosa [10] = experiment: Antimicrobial activity against Pseudomonas aeruginosa isolate 2 obtained from cystic fibrosis patients after 16 to 20 hrs by broth microdilution method; procedure, shortened: as §2
Pseudomonas aeruginosa [11] = experiment: Antimicrobial activity against Pseudomonas aeruginosa isolate 5 obtained from cystic fibrosis patients after 16 to 20 hrs by broth microdilution method in presence of 120 uM carbonyl cyanide m-chlorophenyl-hydrazone; procedure, shortened: as §3
Pseudomonas aeruginosa [12] = experiment: Antimicrobial activity against ampG deficient Pseudomonas aeruginosa PAO1 harboring pUCP24 conferring resistance to gentamycin after 16 to 20 hrs by broth microdilution method in presence of 120 uM carbonyl cyanide m-chlorophenyl-hydrazone; procedure, shortened: as §3
Pseudomonas aeruginosa [13] = experiment: Antimicrobial activity against ampG, ampGh1 deficient Pseudomonas aeruginosa PAO1 after 16 to 20 hrs by broth microdilution method; procedure, shortened: as §2
Pseudomonas aeruginosa [14] = experiment: Antimicrobial activity against Pseudomonas aeruginosa isolate 10 obtained from cystic fibrosis patients after 16 to 20 hrs by broth microdilution method; procedure, shortened: as §4
Pseudomonas aeruginosa [15] = experiment: Antimicrobial activity against Pseudomonas aeruginosa PAO1 after 16 to 20 hrs by broth microdilution method in presence of 120 uM carbonyl cyanide m-chlorophenyl-hydrazone; procedure, shortened: as §1
Pseudomonas aeruginosa [16] = experiment: Antimicrobial activity against ampG deficient Pseudomonas aeruginosa PAK harboring pUCP24 conferring resistance to gentamycin after 16 to 20 hrs by broth microdilution method in presence of 120 uM carbonyl cyanide m-chlorophenyl-hydrazone; procedure, shortened: as §3
Pseudomonas aeruginosa [17] = experiment: Antimicrobial activity against Pseudomonas aeruginosa isolate 15 obtained from cystic fibrosis patients after 16 to 20 hrs by broth microdilution method in presence of 120 uM carbonyl cyanide m-chlorophenyl-hydrazone; procedure, shortened: as §1
Pseudomonas aeruginosa [18] = experiment: Antimicrobial activity against ampGh1 deficient Pseudomonas aeruginosa PAK after 16 to 20 hrs by broth microdilution method; procedure, shortened: as §2
Pseudomonas aeruginosa [19] = experiment: Antimicrobial activity against Pseudomonas aeruginosa isolate 5 obtained from cystic fibrosis patients after 16 to 20 hrs by broth microdilution method; procedure, shortened: as §2
Pseudomonas aeruginosa [20] = experiment: Antimicrobial activity against ampG deficient Pseudomonas aeruginosa PAO1 harboring pZY0901 conferring resistance to gentamycin after 16 to 20 hrs by broth microdilution method in presence of 120 uM carbonyl cyanide m-chlorophenyl-hydrazone; procedure, shortened: as §3
Pseudomonas aeruginosa [21] = experiment: Antimicrobial activity against ampG deficient Pseudomonas aeruginosa PAO1 harboring pZY0908 conferring resistance to gentamycin after 16 to 20 hrs by broth microdilution method; procedure, shortened: as §2
Pseudomonas aeruginosa [22] = experiment: Antimicrobial activity against ampG deficient Pseudomonas aeruginosa PAO1 harboring pZY0901 conferring resistance to gentamycin after 16 to 20 hrs by broth microdilution method; procedure, shortened: as §2
Pseudomonas aeruginosa [23] = experiment: Antimicrobial activity against ampG deficient Pseudomonas aeruginosa PAK harboring pZY0901 conferring resistance to gentamycin after 16 to 20 hrs by broth microdilution method; procedure, shortened: as §2
Pseudomonas aeruginosa [24] = experiment: Antimicrobial activity against Pseudomonas aeruginosa PAK after 16 to 20 hrs by broth microdilution method in presence of 120 uM carbonyl cyanide m-chlorophenyl-hydrazone; procedure, shortened: as §1
Pseudomonas aeruginosa [25] = experiment: Antimicrobial activity against ampD, ampDh2, ampDh3 deficient Pseudomonas aeruginosa PAO1 after 16 to 20 hrs by broth microdilution method in presence of 120 uM carbonyl cyanide m-chlorophenyl-hydrazone; procedure, shortened: as §3
Pseudomonas aeruginosa [26] = experiment: Antimicrobial activity against Pseudomonas aeruginosa isolate 3 obtained from cystic fibrosis patients after 16 to 20 hrs by broth microdilution method in presence of 120 uM carbonyl cyanide m-chlorophenyl-hydrazone; procedure, shortened: as §3
Pseudomonas aeruginosa [27] = experiment: Antimicrobial activity against ampD, ampDh2, ampDh3 and ampG deficient Pseudomonas aeruginosa PAO1 harboring pZY0901 conferring resistance to gentamycin after 16 to 20 hrs by broth microdilution method in presence of 120 uM carbonyl cyanide m-chlorophenyl-hydrazone; procedure, shortened: as §3
Pseudomonas aeruginosa [28] = experiment: Antimicrobial activity against ampG, ampGh1 deficient Pseudomonas aeruginosa PAK after 16 to 20 hrs by broth microdilution method in presence of 120 uM carbonyl cyanide m-chlorophenyl-hydrazone; procedure, shortened: as §3

Compound `CC1(C)S[C@@H]2[C@H](NC(=O)[C@H](N)c3ccccc3)C(=O)N2[C@H]1C(=O)O` [AMPICILLIN] has an MIC (Pseudomonas aeruginosa [1]) of 256 µg/mL, an MIC (Pseudomonas aeruginosa [2]) of 8 µg/mL and an MIC (Pseudomonas aeruginosa [3]) of 256 µg/mL (≈ 733 µM). The MIC (Pseudomonas aeruginosa [4]) was 512 µg/mL (≈ 1470 µM), the MIC (Pseudomonas aeruginosa [5]) was 8 µg/mL and the MIC (Pseudomonas aeruginosa [6]) was 32 µg/mL. The MIC (Escherichia coli) was 1020 µg/mL (≈ 2930 µM), the MIC (Pseudomonas aeruginosa [7]) was greater than 1020 µg/mL and the MIC (Pseudomonas aeruginosa [8]) was 8 µg/mL. For the same compound, the MIC (Pseudomonas aeruginosa [9]) was 8 µg/mL, the MIC (Pseudomonas aeruginosa [10]) was 256 µg/mL (≈ 733 µM) and the MIC (Pseudomonas aeruginosa [11]) was 512 µg/mL. For the same compound, the MIC (Pseudomonas aeruginosa [12]) was 32 µg/mL, the MIC (Pseudomonas aeruginosa [13]) was 32 µg/mL (≈ 91.6 µM) and the MIC (Pseudomonas aeruginosa [14]) was greater than 1020 µg/mL. It also gave an MIC (Pseudomonas aeruginosa [15]) of 128 µg/mL, an MIC (Pseudomonas aeruginosa [16]) of 32 µg/mL and an MIC (Pseudomonas aeruginosa [17]) of 8 µg/mL. The MIC (Pseudomonas aeruginosa [18]) was 512 µg/mL (≈ 1470 µM), the MIC (Pseudomonas aeruginosa [19]) was 512 µg/mL (≈ 1470 µM) and the MIC (Pseudomonas aeruginosa [20]) was 512 µg/mL. It also gave an MIC (Pseudomonas aeruginosa [21]) of 32 µg/mL (≈ 91.6 µM), an MIC (Pseudomonas aeruginosa [22]) of 1020 µg/mL (≈ 2930 µM) and an MIC (Pseudomonas aeruginosa [23]) of 512 µg/mL (≈ 1470 µM). For the same compound, the MIC (Pseudomonas aeruginosa [24]) was 256 µg/mL, the MIC (Pseudomonas aeruginosa [25]) was 64 µg/mL and the MIC (Pseudomonas aeruginosa [26]) was 64 µg/mL. The MIC (Pseudomonas aeruginosa [27]) was 32 µg/mL and the MIC (Pseudomonas aeruginosa [28]) was 32 µg/mL.
